Bioassay records from PubChem BioAssay.
In the library only some 5.1% were active in any assay of this set; here they are far more common.
STAT1 activator = STAT1 signaling activators, primary screen, cell-based, HTS, luciferase reporter; activation (% of control), % at 5.5 µM; NIH 3T3 STAT1-luciferase reporter, IFN-gamma, luminescence; 100% = IFN-gamma alone, no compound; 2.6% of 200,000 active;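 active = activation above the screen-wide mean activation plus 3 SD, cut at about 130% in these data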;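 also: raw ratio to IFN-gamma control signal so 100% means no change and 0% no light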
APP 5'UTR act = activators of APP 5'UTR luciferase reporter, primary screen, SH-SY5Y cells | SH-SY5Y APP 5'UTR luciferase reporter, luminescence; zero percent = DMSO vehicle wells | activation, % at 2 µM | 1% of 190,000 active | AID 1276, 2008;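 active = activation above a set limit, based on mean plus 3 SD of controls, cut at about 140% in these data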
STAT1 inh = STAT1 signaling inhibitors, primary screen, cell-based, HTS, luciferase reporter | NIH 3T3 STAT1-luciferase reporter, IFN-gamma, luminescence | inhibition, % at 5.5 µM | 0.35% of 200,000 active;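 active = inhibition above a set limit, the mean inhibition across all tested compounds plus 3 SD, cut at about 34% in these data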;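 also: 0% = IFN-gamma with DMSO and 100% = IFN-gamma with 300 µM nifuroxazide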
STAT3 activator = IL-6 driven STAT3 reporter potentiators, primary screen, U3A cells, luciferase, luminescence, MLSCN library. IL-6 STAT3-luciferase reporter; 100% = signal with IL-6 EC80 alone. activation (% of control), % at 5.6 µM. 0.91% of 190,000 active;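 active = activation above the screen-wide mean of compound activation plus 3 SD, cut at about 130% in these data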;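 also: 0% = background luminescence of wells with medium and substrate only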
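Detection: reporter luminescence signal / Assay system: STAT1-lacking human U3A cells, STAT3 luciferase reporter / Incubation: compound pre-incubation 1 h before IL-6, then 6 h stimulation at 37 °C / Control set: IL-6-only high control / Read-out: % activation relative to IL-6 control / Probe or stimulus: Interleukin-6, 33 ng/mL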
STAT3 blocker = IL-6 driven STAT3 reporter inhibitors, primary screen, U3A cells, luciferase, luminescence, MLSCN library; IL-6 STAT3-luciferase reporter; host cell line lacks STAT1; inhibition, % at 5.5 µM; 0.89% of 190,000 active; AID 862, 2007;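 active = inhibition above the mean inhibition across all screened compounds plus 3 SD, cut at about 44% in these data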;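 also: 0% = DMSO only wells and 100% = 100 µM nifuroxazide control wells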
NF-kB neuron act = activators of NF-kB expression in neurons, primary screen, cell-based, HTS; human neuronal cells, NF-kB reporter expression; hits give high values; fold change at 12.5 µM; 1.6% of 190,000 active; AID 1239, 2008; in the data active = fold change above about 3.3
STAT1 act conf = STAT1 signaling activators, confirmation, cell-based, HTS, luciferase reporter; AID 1262, 2008; shares compounds with STAT1 activator; 97% of 1,200 active; activation (% of control), % at 5.7 µM; NIH 3T3 STAT1-luciferase reporter, IFN-gamma potentiation, luminescence; 100% = IFN-gamma EC80 alone, no compound;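 active = activation above a set limit carried over from the earlier primary STAT1 screen, cut at about 140% in these data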;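 also: simple ratio to median IFN-gamma plus DMSO wells so 0% means no light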
NFkB act = NF-kB reporter activators, TNF-alpha stimulated, counter-screen for STAT1 activator project, cell-based, HEK293T, luciferase luminescence; shares compounds with STAT1 activator; 100% = TNF-alpha with vehicle only; activation (% of control), % at 5.7 µM; 43% of 1,200 active; AID 1306, 2008;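 active = activation above the mean of solvent-only control wells plus 3 SD, set per campaign, cut at about 130% in these data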;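 also: TNF-alpha given at a submaximal dose yielding about 80% of full reporter signal; values are well signal over median control so 100% means no change and 0% no light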
STAT3 act STAT1c = STAT3 reporter activation by STAT1 hits, confirmation, counter-screen for STAT1 activator project, U3A cells, luciferase, luminescence; shares compounds with STAT1 activator; IL-6; cells lack STAT1; 100 = IL-6 alone, no compound effect; activation (% of control), % at 5.7 µM; 46% of 1,200 active; AID 1316, 2008;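 active = activation above the solvent-only control well mean plus 3 SD, set per plate batch, cut at about 110% in these data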;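 also: 0% = no luminescence and 100% = median IL-6 plus DMSO wells; higher means more STAT3 reporter activation so hits are non-selective activators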
Active calls of the source: *; nt = not tested or not shown.

SMILES | STAT1 activator | APP 5'UTR act | STAT1 inh | STAT3 activator | STAT3 blocker | NF-kB neuron act | STAT1 act conf | NFkB act | STAT3 act STAT1c
COC(=O)c1sc2nc3c(cc2c1N)CCCC3 | 165.3* | 164.4* | -70.1 | 89.4 | 17.3 | 8.23* | 227.1* | 148.1* | 101.1
CCOC(=O)c1c(C)[nH]c(C(=O)Nc2ccc(NC(C)=O)cc2)c1C | 85.6 | -13.0 | 16.8 | 79.6 | 28.3 | 0.94 | nt | nt | nt
O=C(O[C@@H]1OC2COC(=O)c3cc(O)c(O)c(O)c3-c3c(cc(O)c(O)c3O)C(=O)O[C@@H]([C@H]1O)[C@@H]2O)c1cc(O)c(O)c(O)c1 | 85.1 | -12.1 | 16.4 | 90.8 | 8.2 | 0.99 | nt | nt | nt
CCCC(C)NC(=O)COc1ccc(S(=O)(=O)c2ccc(OCC(=O)NC(C)CCC)cc2)cc1 (stereo not drawn) | 93.3 | 13.4 | 7.5 | 105.2 | -6.3 | 1.03 | nt | nt | nt
O=C(N/N=C\c1ccco1)Nc1cccc(Cl)c1 | 153.4* | 80.4 | -60.0 | 102.4 | -5.5 | 3.3* | 172.5* | 133.2* | 105.6
O=C1N=C(N2CCc3ccccc3C2)S/C1=C\c1cccc(O)c1 | 92.0 | 27.5 | 8.8 | 101.2 | 1.7 | 1.85 | nt | nt | nt
COc1ccc(-n2ncc3c(NCc4ccco4)ncnc32)cc1 | 162.2* | 95.4 | -67.9 | 93.5 | 11.5 | 3.22 | 185.2* | 138.0* | 114.5*
CCCCC(=O)Nc1ccc(NC(=O)c2ccc(C)c([N+](=O)[O-])c2)cc1OC | 98.0 | -0.9 | 2.2 | 87.8 | 17.7 | 1.51 | nt | nt | nt
CCOc1ccc(NC(=O)NNC(=O)c2ccc(CC)s2)cc1 | 104.6 | 8.0 | -5.2 | 100.2 | 5.3 | 1.03 | nt | nt | nt
Cc1ccc(C(=O)Nc2nc3ccccc3s2)s1 | 157.1* | 157.2* | -62.8 | 69.7 | 41.2 | 4.2* | 264.1* | 108.3 | 98.8
Cc1c(Cl)cccc1NC(CC(=O)c1ccccc1)C(=O)O (stereo not drawn) | 93.3 | 28.0 | 7.6 | 118.5 | -21.9 | 1.44 | nt | nt | nt
Cc1nc(SCc2ccc(Cl)c(Cl)c2)ncc1C(=O)O | 99.2 | 2.6 | 0.7 | 96.9 | 5.9 | 1.28 | nt | nt | nt
COCCn1c(-c2ccccc2)csc1=Nc1cccnc1 | 88.9 | 1.4 | 12.0 | 98.5 | 10.1 | 1.05 | nt | nt | nt
Nc1cc(N)cc(-c2nc3ccccc3[nH]2)c1 | 109.4 | 15.4 | -10.3 | 117.9 | -13.6 | 0.56 | nt | nt | nt
Cc1cccc2nc(COc3ccc(-c4ccccc4)cc3)cn12 | 162.6* | 38.7 | -70.0 | 88.3 | 20.0 | 2.3 | 168.0* | 109.7 | 115.3*
COc1ccc(N(/N=C2\Sc3ccccc3C2=O)C(C)=O)cc1 | 151.3* | 172.0* | -54.8 | 100.3 | 5.5 | 4.83* | 191.4* | 123.0 | 110.3
Oc1c(C2=NCCNC(C(F)(F)F)=C2)ccc2ccccc12 | 199.1* | 132.7 | -111.2 | 103.9 | 4.4 | 6.01* | 221.8* | 146.8* | 113.9*
CC(C)C(=O)Nc1ncc(Cc2ccccc2Cl)s1 | 92.1 | -15.0 | 6.7 | 93.8 | 9.5 | 1.78 | nt | nt | nt
C/C(=N\O)c1sc(-c2ccccc2)nc1C | 155.6* | 177.4* | -63.1 | 106.5 | 3.7 | 6.42* | 190.2* | 117.7 | 121.1*
O=C(/C=C/Nc1ccc(F)c(F)c1)c1cccs1 | 169.1* | 143.8* | -76.0 | 99.6 | -0.1 | 9.77* | 228.7* | 121.6 | 131.9*
Clc1ccc(-c2cnc(Oc3ccccc3)nc2)cc1 | 152.8* | 137.9* | -59.1 | 99.7 | 1.9 | 2.35 | 189.7* | 141.6* | 108.7
Cc1ccc(OCc2ccc(Br)cc2)c([N+](=O)[O-])n1 | 154.0* | 156.2* | -58.2 | 108.7 | 0.0 | 3.78* | 175.0* | 140.8* | 117.6*
COc1ccc(C(=O)Nn2c(SCC(=O)c3ccc(Cl)cc3)nc3ccccc3c2=O)cc1 | 85.6 | 132.3 | 16.0 | 81.9 | 25.9 | 0.78 | nt | nt | nt
C/C(=N\NC(=O)c1nn(C)c(C)c1Br)c1ccc(NC(=O)c2ccoc2C)cc1 | 179.3* | 57.4 | -86.9 | 81.4 | 28.0 | 1.23 | 119.0 | 114.5 | 88.7
COC(=O)CCCc1nc2ccccc2s1 | 100.9 | -0.9 | -0.9 | 94.7 | 12.2 | 1.24 | nt | nt | nt
SMILES | STAT1 activator | APP 5'UTR act | STAT1 inh | STAT3 activator | STAT3 blocker | NF-kB neuron act | STAT1 act conf | NFkB act | STAT3 act STAT1c
CCN(CC)c1ccc(N=Nc2nn(C)c(C)c2[N+](=O)[O-])cc1 | 178.5* | 141.7* | -88.2 | 81.6 | 20.6 | 5.69* | 221.6* | 140.0* | 106.5
O=[N+]([O-])c1cc2c(cc1C=Nc1ccccc1)OCO2 | 98.6 | 2.8 | 1.5 | 103.2 | 2.3 | 1.09 | nt | nt | nt
O=C(/C=C/c1c(F)cccc1Cl)Nc1ccncc1 | 115.5 | 59.8 | -16.4 | 102.1 | -4.2 | 2.36 | nt | nt | nt
Cc1ccc(-c2cc(C(=O)N/N=C/C=C/c3ccccc3)n[nH]2)s1 | 109.8 | 16.2 | -11.0 | 88.7 | 14.4 | 1.24 | nt | nt | nt
COc1ccc(CCNC(=O)COC(=O)/C=C/c2ccc(OC)c(OC)c2)cc1 | 99.8 | 11.2 | 0.3 | 102.5 | 2.6 | 1.28 | nt | nt | nt
O=C(CCS(=O)(=O)c1ccccc1)Nc1ccc(-c2nc3ccccc3s2)cc1 | 164.8* | 170.3* | -71.5 | 65.0 | 43.0 | 7.21* | 239.9* | 113.2 | 89.3
COc1ccc(N=C(C)C2=C(O)c3ccccc3C2=O)cc1 | 164.6* | 206.1* | -72.6 | 74.2 | 29.0 | 5.43* | 209.4* | 103.4 | 87.6
O=c1/c(=C/c2ccc([N+](=O)[O-])cc2)sc2n1CCCN=2 | 156.9* | 20.6 | -61.9 | 95.7 | 9.3 | 1.81 | 182.8* | 134.6* | 96.6
COc1ccc(OCC(=O)Nc2cc(OC)cc(OC)c2)cc1 | 106.4 | -3.2 | -5.5 | 103.9 | 2.0 | 1.32 | nt | nt | nt
CC(=O)Nc1ccc2nc(-c3ccccc3)cn2c1 | 154.7* | 169.7* | -58.2 | 90.7 | 9.9 | 7.61* | 198.5* | 114.8 | 99.8
Cc1ccc2c(c1)c(N=NC(N)=O)c(O)n2C | 103.2 | 4.2 | -5.0 | 96.6 | 6.2 | 1.28 | nt | nt | nt
Cc1ccc(NC(=O)Nc2ccc3c(c2)nc(C)n3C)cc1C | 171.3* | 120.7 | -79.4 | 99.8 | 11.5 | 4.8* | 194.4* | 137.4* | 103.1
N#CC1=C(N)Nc2ncnn2C1c1ccc(F)cc1 (stereo not drawn) | 97.9 | -10.9 | 2.4 | 96.1 | 6.9 | 1.1 | nt | nt | nt
